Data published in ChEMBL document CHEMBL4145578, “Protoilludane, Illudalane, and Botryane Sesquiterpenoids from the Endophytic Fungus Phomopsis sp. TJ507A” (J Nat Prod, 2018).
Each block holds one compound with its values, some of them ahead of it.

Legend:
[1] = system: L02; assay: Cytotoxicity against human L02 cells assessed as effect on cell viability at 40 uM after 24 hrs by MTT assay; assay type: cell-based; conditions: l02, 24 h
Method in brief: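 L-02 cells grown in DMEM with 10% FBS at 37 °C and 5% CO2, seeded at 5 × 10^3 cells/well, then settled over 12 h. Compound in DMSO added at 40 μM final (DMSO below 0.4%) for 24 h. MTT (5 mg/mL stock) added for a further 4 h. Formazan dissolved in DMSO and absorbance read at 570 nm.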

[2] = target: Beta-secretase 1 (Homo sapiens) (UniProt P56817); assay: Inhibition of BACE1 (unknown origin) at 0.5 uM using BACE1 substrate measured after 2 hrs by FRET assay relative to control
Beta-secretase 1 (Homo sapiens), sequence (P56817 whole entry): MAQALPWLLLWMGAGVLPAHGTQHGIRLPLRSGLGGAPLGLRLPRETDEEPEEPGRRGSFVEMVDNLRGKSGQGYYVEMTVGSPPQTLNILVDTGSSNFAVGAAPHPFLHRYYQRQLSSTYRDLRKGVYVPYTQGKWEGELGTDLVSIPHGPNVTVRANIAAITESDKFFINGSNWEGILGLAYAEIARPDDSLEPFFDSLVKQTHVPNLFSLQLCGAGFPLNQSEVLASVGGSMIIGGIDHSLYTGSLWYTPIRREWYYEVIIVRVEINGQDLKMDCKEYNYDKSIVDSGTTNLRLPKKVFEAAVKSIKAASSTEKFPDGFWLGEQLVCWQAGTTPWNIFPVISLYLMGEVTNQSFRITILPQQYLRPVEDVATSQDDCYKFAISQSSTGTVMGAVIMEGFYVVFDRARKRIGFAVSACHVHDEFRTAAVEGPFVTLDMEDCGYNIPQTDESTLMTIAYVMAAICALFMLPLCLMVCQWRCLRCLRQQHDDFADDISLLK

SMILES: CC1=C2[C@H](O)C[C@]2(C)[C@H]2C[C@@](C)(CO)C=C2C1=O
Activity [1]: Non-Toxic

inhibition [2]: 38.6%
SMILES: C[C@@]1(c2cc(-c3cncnc3)c(F)cc2F)CCSC(N)=N1

SMILES: C[C@H]1C(=O)[C@]2(O)CC(C)(C)C[C@@H]2[C@@]2(C)CC[C@@]12O
Activity [1]: Non-Toxic

SMILES: Cc1c(O)c2c(c(C)c1CCO)C(=O)C(C)(C)C2 [ONITIN]
Activity [1]: Non-Toxic

SMILES: Cc1ccc2c3c1C(=O)OC[C@@]3(C)[C@H](O)C2(C)C
Activity [1]: Non-Toxic

SMILES: CC(=O)OCCc1c(C)c(O)c2c(c1C)[C@@H](O)C(C)(C)C2
Activity [1]: Non-Toxic

SMILES: CC1C(=O)C2=CC(C)(C)C[C@]2(O)[C@@]2(C)C[C@@H](O)C12 (some centres not stated)
Activity [1]: Non-Toxic

SMILES: CC1=C2CC[C@]2(C)[C@]2(O)C(=CC(C)(C)[C@H]2O)C1=O
Activity [1]: Non-Toxic

SMILES: Cc1c(O)c2c(c(C)c1CCO)C(=O)C(C)(C)[C@@H]2O
Activity [1]: Non-Toxic

SMILES: CC1C(=O)C2=CC(C)(C)C[C@]2(O)[C@@]2(C)CCC12 (some centres not stated)
Activity [1]: Non-Toxic

SMILES: Cc1cc2c(c(C)c1CCO)CC(C)(C)C2
Activity [1]: Non-Toxic

SMILES: CC1=C2[C@H](O)C[C@]2(C)[C@H]2CC(C)(C)C=C2C1=O
Activity [1]: Non-Toxic

SMILES: CC1=C2CC[C@]2(C)[C@H]2C[C@@](C)(CO)C=C2C1=O
Activity [1]: Non-Toxic

SMILES: CC1=C2[C@H](O)C[C@]2(C)[C@H]2C[C@](C)(CO)C=C2C1=O
Activity [1]: Non-Toxic

SMILES: CC1=C2OCC[C@]2(C)[C@H]2CC(C)(C)C=C2C1=O
Activity [1]: Non-Toxic

SMILES: Cc1cc2c(c(C)c1CCO)C(=O)C(C)(C)C2 [PTEROSIN Z]
Activity [1]: Non-Toxic

SMILES: CC1=C2CC[C@]2(C)[C@@H]2C(=CC(C)(C)[C@H]2O)C1=O
Activity [1]: Non-Toxic
